Reference: ChEMBL document CHEMBL3351381, “Synthesis, structure-activity relationship studies, and antibacterial evaluation of 4-chromanones and chalcones, as well as olympicin A and derivatives” (J Med Chem, 2014)
≈ marks a conversion by molar mass, not a printed value. Calls of active or inactive are those of the source. The calls are words filed in the database; no cut-off is given here.

Key:
[1] = tested on: Mycobacterium tuberculosis; assay: Antimicrobial activity against Mycobacterium tuberculosis H37Rv by microbroth dilution method; format: functional
Enterococcus faecalis = assay: Antimicrobial activity against Enterococcus faecalis ATCC 33186 by microbroth dilution method; format: functional
Staphylococcus aureus [2] = assay: Antimicrobial activity against methicillin-sensitive Staphylococcus aureus ATCC 29213 by microbroth dilution method; format: functional
Escherichia coli [3] = assay: Antimicrobial activity against Escherichia coli K-12 by microbroth dilution method; format: functional
Escherichia coli [4] = assay: Antimicrobial activity against tolC-deficient Escherichia coli by microbroth dilution method; format: functional
Staphylococcus aureus [5] = assay: Antimicrobial activity against methicillin-resistant Staphylococcus aureus NRS 70 by microbroth dilution method; format: functional
Klebsiella pneumoniae = assay: Antimicrobial activity against Klebsiella pneumoniae ATCC 33495 at >200 ug/ml by microbroth dilution method; format: functional
Pseudomonas aeruginosa = assay: Antimicrobial activity against Pseudomonas aeruginosa PAO1 at >200 ug/ml by microbroth dilution method; format: functional
[6] = Solubility of the compound in DMEM/FBS medium; format: physicochemical
How it was run: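 Solubility limit estimated from 2-fold serial dilutions in DMEM with 5% FBS kept overnight at 37 °C; highest concentration with no visible precipitate taken.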

Vero = assay: Cytotoxicity against african green monkey Vero cells assessed as reduction in cell viability by MTT assay; format: cell-based; details: Chlorocebus sabaeus
How it was run: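 Vero kidney epithelial cells (ATCC CCL-81) in DMEM/10% FBS, trypsinized, seeded near 10% confluence, left overnight to adhere; medium swapped for DMEM/FBS with 2-fold serial compound dilutions.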

[7] = Selectivity index, ratio of CC50 for african green monkey Vero cells to IC50 for methicillin-resistant Staphylococcus aureus NRS 70; format: functional
How it was run: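 Vero kidney epithelial cells were grown in DMEM/10% FBS, trypsinized, seeded at about 10% confluence and left overnight to adhere. They were then exposed to 2-fold serial compound dilutions in DMEM/FBS, and viability was read by MTT after overnight solubilization. SI = cytotoxic IC50 divided by MIC against MRSA.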

[8] = Inhibition of purified recombinant Escherichia coli topoisomerase 1 assessed as relaxation of supercoiled plasmid DNA after 30 mins by electrophoretic analysis
DNA gyrase = DNA gyrase (Escherichia coli, UniProt P0AES4+P0AES6); assay: Inhibition of Escherichia coli DNA gyrase assessed as supercoiled plasmid DNA formation after 30 mins by electrophoretic analysis; format: protein-complex assay
[9] = Inhibition of Escherichia coli topoisomerase 4 assessed as inhibition of decatenation of catenated kinetoplast DNA after 30 mins by electrophoretic analysis
Staphylococcus aureus [10] = assay: Disruption of membrane potential in Staphylococcus aureus Newman assessed as […] at 4 times MIC using DiOC2(3) probe by fluorescence assay; format: functional
How it was run: (§1)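 S. aureus Newman grown to OD600nm ≈ 0.3 in Mueller–Hinton II, stained with DiOC2(3) and run on flow cytometry; red/green fluorescence ratio gives membrane potential. CCCP positive control, vancomycin negative control.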

Staphylococcus aureus [11] = assay: Disruption of membrane potential in Staphylococcus aureus Newman assessed as […] using DiOC2(3) probe by fluorescence assay; format: functional; how it was run: as §1

| Structure (SMILES) | MIC [1] | MIC (Enterococcus faecalis) | MIC (Staphylococcus aureus [2]) | MIC (Escherichia coli [3]) | MIC (Escherichia coli [4]) | MIC (Staphylococcus aureus [5]) | MIC (Klebsiella pneumoniae) | MIC (Pseudomonas aeruginosa) | solubility [6] | IC50 (Vero) | Selectivity Index [7] | IC50 [8] | IC50 (DNA gyrase) | IC50 [9] | Activity (Staphylococcus aureus [10]) | Activity (Staphylococcus aureus [11]) |
| --- | --- | --- | --- | --- | --- | --- | --- | --- | --- | --- | --- | --- | --- | --- | --- | --- |
| CCCCCCOc1ccccc1/C=C/C(=O)c1ccc(O)cc1O | > 200 µg/mL | 1.56 µg/mL (≈ 4.58 µM) | 3.13 µg/mL (≈ 9.19 µM) | > 200 µg/mL | > 200 µg/mL | 0.78 µg/mL (≈ 2.29 µM) | > 200 µg/mL | > 200 µg/mL | > 200 µg/mL | 7.2 µg/mL (≈ 21.2 µM) | 9.2 | > 500 µM | > 1000 µM | 60 µM |  |  |
| CCCCCCOc1ccccc1C1CC(=O)c2ccc(O)cc2O1 (centres undefined) | > 200 µg/mL | 50 µg/mL (≈ 147 µM) | 1.56 µg/mL (≈ 4.58 µM) | > 200 µg/mL | 1.56 µg/mL (≈ 4.58 µM) | 1.56 µg/mL (≈ 4.58 µM) | > 200 µg/mL | > 200 µg/mL | > 200 µg/mL | 24.5 µg/mL (≈ 72 µM) | 15.7 | > 500 µM | > 1000 µM | > 1000 µM |  |  |
| CCCCCCCCCC1CC(=O)c2c(O)cc(O)cc2O1 (centres undefined) | 100 µg/mL (≈ 326 µM) | 100 µg/mL (≈ 326 µM) | 100 µg/mL (≈ 326 µM) | > 200 µg/mL | 12.5 µg/mL (≈ 40.8 µM) | 3.13 µg/mL (≈ 10.2 µM) | > 200 µg/mL | > 200 µg/mL | > 200 µg/mL | 8.6 µg/mL (≈ 28.1 µM) | 2.8 |  |  |  |  |  |
| CCCCCCCC1C/C(=N\O)c2c(O)cc(O)cc2O1 (centres undefined) | 100 µg/mL (≈ 341 µM) | 6.25 µg/mL (≈ 21.3 µM) |  | > 200 µg/mL |  |  | > 200 µg/mL | > 200 µg/mL | > 200 µg/mL | 9.6 µg/mL (≈ 32.7 µM) | 3.1 |  |  |  |  |  |
| CC[C@H](C)C(=O)c1c(O)cc(O)cc1OC/C=C(\C)CCC=C(C)C [OLYMPICIN A] |  |  |  | > 200 µg/mL |  | 1.56 µg/mL (≈ 4.5 µM) | > 200 µg/mL | > 200 µg/mL |  |  |  | > 500 µM |  | 30 µM | Active | Dose-dependent effect |
| CC(C)=CCCC(C)CC1CC(=O)c2c(O)cc(O)cc2O1 (centres undefined) | 200 µg/mL (≈ 657 µM) | 6.25 µg/mL (≈ 20.5 µM) |  | > 200 µg/mL | 1.56 µg/mL (≈ 5.13 µM) | 3.13 µg/mL (≈ 10.3 µM) | > 200 µg/mL | > 200 µg/mL | > 200 µg/mL | 27 µg/mL (≈ 88.7 µM) | 8.6 |  |  |  | Active | Dose-dependent effect |
| CC(C)=CCCC(C)CC1CC(=O)c2ccc(O)cc2O1 (centres undefined) | 200 µg/mL (≈ 694 µM) | 12.5 µg/mL (≈ 43.3 µM) | 6.25 µg/mL (≈ 21.7 µM) | > 200 µg/mL | 1.56 µg/mL (≈ 5.41 µM) | 3.13 µg/mL (≈ 10.9 µM) | > 200 µg/mL | > 200 µg/mL | > 200 µg/mL | 28.8 µg/mL (≈ 99.9 µM) | 9.2 |  |  |  |  |  |
| O=C1CC2(CCCCCC2)Oc2cc(O)ccc21 | 100 µg/mL (≈ 406 µM) | 200 µg/mL (≈ 812 µM) | 50 µg/mL (≈ 203 µM) | > 200 µg/mL | 12.5 µg/mL (≈ 50.7 µM) | 50 µg/mL (≈ 203 µM) | > 200 µg/mL | > 200 µg/mL |  |  |  |  |  |  |  |  |
| C=CCOc1cccc(/C=C/C(=O)c2ccc(O)cc2O)c1 | 50 µg/mL (≈ 169 µM) | > 200 µg/mL | 6.25 µg/mL (≈ 21.1 µM) | > 200 µg/mL | 3.13 µg/mL (≈ 10.6 µM) | 12.5 µg/mL (≈ 42.2 µM) | > 200 µg/mL | > 200 µg/mL |  |  |  |  |  |  |  |  |
| CCCCCCCCOc1ccccc1/C=C/C(=O)c1ccc(O)cc1O | > 200 µg/mL | 1.56 µg/mL (≈ 4.23 µM) | 25 µg/mL (≈ 67.8 µM) | > 200 µg/mL | > 200 µg/mL | 6.25 µg/mL (≈ 17 µM) | > 200 µg/mL | > 200 µg/mL |  |  |  |  |  |  |  |  |
| CCCCCc1cc(OC(=O)c2c(O)cc(O)cc2CCCCC)cc(O)c1C(=O)O |  |  |  |  |  |  |  |  |  |  |  | 14 µM |  |  |  |  |
| CCCC1C/C(=N\O)c2c(O)cc(O)cc2O1 (centres undefined) | 100 µg/mL (≈ 421 µM) | 100 µg/mL (≈ 421 µM) | 100 µg/mL (≈ 421 µM) | > 200 µg/mL | 25 µg/mL (≈ 105 µM) | 50 µg/mL (≈ 211 µM) | > 200 µg/mL | > 200 µg/mL |  |  |  |  |  |  |  |  |
| C=CCOc1ccc(/C=C/C(=O)c2ccc(O)cc2O)cc1 | 50 µg/mL (≈ 169 µM) | 100 µg/mL (≈ 337 µM) | 25 µg/mL (≈ 84.4 µM) | > 200 µg/mL | > 200 µg/mL | > 200 µg/mL | > 200 µg/mL | > 200 µg/mL |  |  |  |  |  |  |  |  |
| CCCCCCC1CC(=O)c2ccc(O)cc2O1 (centres undefined) | 50 µg/mL (≈ 201 µM) | > 200 µg/mL | > 200 µg/mL | > 200 µg/mL | 3.13 µg/mL (≈ 12.6 µM) | > 200 µg/mL | > 200 µg/mL | > 200 µg/mL |  |  |  |  |  |  |  |  |
| CCCCCCCCCC1C/C(=N\OCc2ccccc2)c2c(O)cc(O)cc2O1 (centres undefined) | > 200 µg/mL | 50 µg/mL (≈ 121 µM) | > 200 µg/mL | > 200 µg/mL | > 200 µg/mL | > 200 µg/mL | > 200 µg/mL | > 200 µg/mL |  |  |  |  |  |  |  |  |
| CCCCCCCC1CC(=O)c2c(O)cc(O)cc2O1 (centres undefined) | 50 µg/mL (≈ 180 µM) | 200 µg/mL (≈ 719 µM) | 12.5 µg/mL (≈ 44.9 µM) | > 200 µg/mL | 1.56 µg/mL (≈ 5.6 µM) | 3.13 µg/mL (≈ 11.2 µM) | > 200 µg/mL | > 200 µg/mL | 150 µg/mL (≈ 539 µM) | 33 µg/mL (≈ 119 µM) | 10.5 | > 500 µM | > 1000 µM | 120 µM |  |  |
